In ChEMBL document CHEMBL1148987, “Antimycobacterial coumarins from the sardinian giant fennel (Ferula communis)” (2004):
≈ marks a conversion by molar mass, not a printed value.

Key:
Format in all cases: functional
[1] = tested on: Mycolicibacterium smegmatis; experiment: Antimycobacterial activity against Mycobacterium smegmatis ATCC 14468 after 72 hrs by MTT assay; conditions: ATCC 14468, 72 h
Outline: (§1)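 Standard broth microdilution MIC in Ca2+/Mg2+-adjusted Mueller-Hinton broth; strains kept on Columbia blood agar with 5% defibrinated horse blood. DMSO stocks diluted into MHB, 2-fold series with final range […]. Inoculum from 0.5 McFarland standard in saline, final 5 × 10^5 cfu/mL; 37 °C for 72 h. Growth read by MTT (20 min, 37 °C, blue = growth); MIC = lowest concentration with no growth.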

Mycolicibacterium aurum = experiment: Antimycobacterial activity against Mycobacterium aurum after 120 hrs by MTT assay
Outline: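 Broth microdilution MIC in Ca2+/Mg2+-adjusted Mueller-Hinton broth; strain maintained on Columbia blood agar with 5% defibrinated horse blood. Compounds dissolved in DMSO, diluted into MHB, 2-fold serial dilutions giving final 512 to 1 μg/mL. Inoculum from 0.5 McFarland in saline, final 5 × 10^5 cfu/mL. Incubated 37 °C, 120 h. MTT added, 20 min at 37 °C; blue indicates growth; MIC = lowest concentration without growth.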

[2] = tested on: Mycolicibacterium fortuitum; experiment: Antimycobacterial activity against Mycobacterium fortuitum ATCC 6841 after 72 hrs by MTT assay; conditions: ATCC 6841, 72 h; outline: as §1
Mycolicibacterium phlei = experiment: Antimycobacterial activity against Mycobacterium phlei ATCC 11758 after 72 hrs by MTT assay; conditions: ATCC 11758, 72 h; outline: as §1

CC(C)=CCC/C(C)=C/CC/C(C)=C/Cc1c(O)c2ccccc2oc1=O
MIC [1]: 0.5 µg/mL (≈ 1.36 µM)
MIC (Mycolicibacterium aurum): 2 µg/mL (≈ 5.46 µM)
MIC [2]: 2 µg/mL (≈ 5.46 µM)
MIC (Mycolicibacterium phlei): 2 µg/mL (≈ 5.46 µM)

CC(=O)OC/C(C)=C/CC/C(C)=C/CC/C(C)=C/Cc1c(O)c2ccccc2oc1=O
MIC [1]: 8 µg/mL (≈ 18.8 µM)
MIC (Mycolicibacterium aurum): 16 µg/mL (≈ 37.7 µM)
MIC [2]: 32 µg/mL (≈ 75.4 µM)
MIC (Mycolicibacterium phlei): 8 µg/mL (≈ 18.8 µM)

C/C(=C\CC/C(C)=C/Cc1c(O)c2ccccc2oc1=O)CC/C=C(\C)COC(=O)c1ccccc1
MIC [1]: 2 µg/mL (≈ 4.11 µM)
MIC (Mycolicibacterium aurum): 8 µg/mL (≈ 16.4 µM)
MIC [2]: 16 µg/mL (≈ 32.9 µM)
MIC (Mycolicibacterium phlei): 2 µg/mL (≈ 4.11 µM)

NNC(=O)c1ccncc1 [ISONIAZID]
MIC [1]: 1 µg/mL (≈ 7.29 µM)
MIC (Mycolicibacterium aurum): 2 µg/mL (≈ 14.6 µM)
MIC [2]: 0.5 µg/mL (≈ 3.65 µM)
MIC (Mycolicibacterium phlei): 4 µg/mL (≈ 29.2 µM)

C/C(=C\CC/C(C)=C/CC/C(C)=C/Cc1c(O)c2ccccc2oc1=O)CO
MIC [1]: 16 µg/mL (≈ 41.8 µM)
MIC (Mycolicibacterium aurum): 32 µg/mL (≈ 83.7 µM)
MIC [2]: 64 µg/mL (≈ 167 µM)
MIC (Mycolicibacterium phlei): 16 µg/mL (≈ 41.8 µM)

CC[C@@H](CO)NCCN[C@@H](CC)CO [ETHAMBUTOL]
MIC [1]: 0.5 µg/mL (≈ 2.45 µM)
MIC (Mycolicibacterium aurum): 0.5 µg/mL (≈ 2.45 µM)
MIC [2]: 8 µg/mL (≈ 39.2 µM)
MIC (Mycolicibacterium phlei): 2 µg/mL (≈ 9.79 µM)

CCCCCCCCCc1c(O)c2ccccc2oc1=O
MIC [2]: 3.5 µg/mL (≈ 12.1 µM)
